Experimental data reported in ChEMBL document CHEMBL3621102, “Structure-activity study of quinazoline derivatives leading to the discovery of potent EGFR-T790M inhibitors” (Eur J Med Chem, 2015).
pIC50: −log10 of the molar value. Calls of active or inactive are those of the source. The rule behind the calls is not given here.

Assays:
[1] = target: Epidermal growth factor receptor (Homo sapiens, UniProt P00533); assay: Inhibition of EGFR (unknown origin) by ELISA method
[2] = system: NCI-H1975; assay: Antitumor activity against human NCI-H1975 cells xenografted in BALB/c mouse assessed as tumor growth inhibition at 50 mg/kg po, qd for 21 days; assay type: functional, organism-based
Outline: (§1)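 Athymic mice received 2 × 10⁶ tumour cells subcutaneously in the right flank. At 100–300 mm³ they were randomised to control and treatment groups (n = 6); controls received vehicle alone. Tumour volume = length × width²/2 and RTV = Vt/V0.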

[3] = AUC (0 to 24 hrs) in Sprague-Dawley rat at 1 mg/kg, iv by LC/MS/MS method; assay type: ADME, organism-based; set-up: time < 24 hr, dose 1 mg/kg, route intravenous; settings: in vivo
Outline: (§2)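 Male Sprague-Dawley rats (n = 3) dosed once at 1 mg/kg iv via tail vein, or once at 5 mg/kg by oral gavage, using the same formulation. Serial blood samples were taken over 24 h. Plasma levels were measured by LC/MS/MS (C18 column, 10 mM ammonium formate-0.1% formic acid water/methanol 10/90, ESI positive). Parameters were derived by noncompartmental analysis.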

[4] = Bioavailability in Sprague-Dawley rat at 1 mg/kg, iv incubated for 24 hrs by LC/MS/MS method; assay type: ADME, organism-based; settings: in vivo; outline: as §2
[5] = Clearance in Sprague-Dawley rat at 1 mg/kg, iv incubated for 24 hrs by LC/MS/MS method; assay type: ADME, organism-based; settings: in vivo; outline: as §2
[6] = system: NCI-H1975; assay: Antiproliferative activity against human NCI-H1975 cells assessed as growth inhibition; assay type: functional
Outline: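 NCI-H1975 cells were grown in RPMI with 1 mM sodium pyruvate, 10% FBS and 1% penicillin-streptomycin, under humidified 5% CO₂ at 37 °C. Growth inhibition was read as GI₅₀.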

[7] = Apparent volume of distribution in Sprague-Dawley rat at 1 mg/kg, iv incubated for 24 hrs by LC/MS/MS method; assay type: ADME, organism-based; settings: in vivo, read-out: Vd(app); outline: as §2
[8] = Elimination half-life in Sprague-Dawley rat at 1 mg/kg, iv incubated for 24 hrs by LC/MS/MS method; assay type: ADME, organism-based; settings: in vivo, read-out: beta t1/2 (converted); outline: as §2
[9] = Mean residence time in Sprague-Dawley rat at 1 mg/kg, iv incubated for 24 hrs by LC/MS/MS method; assay type: ADME, organism-based; settings: in vivo; outline: as §2
[10] = AUC (0 to infinity) in Sprague-Dawley rat at 1 mg/kg, iv by LC/MS/MS method; assay type: ADME, organism-based; set-up: dose 1 mg/kg, time infinity, route intravenous; settings: in vivo; outline: as §2
[11] = system: A-431; assay: Antitumor activity against human A431 cells xenografted in BALB/c mouse assessed as tumor growth inhibition at 5 mg/kg po, qd for 18 days; assay type: functional, organism-based; outline: as §1
[12] = system: HCC827; assay: Antitumor activity against human HCC827 cells xenografted in BALB/c mouse assessed as tumor growth inhibition at 5 mg/kg po, qd for 12 days; assay type: functional, organism-based; outline: as §1
[13] = system: NCI-H1975; assay: Antitumor activity against human NCI-H1975 cells xenografted in BALB/c mouse assessed as tumor growth inhibition at 30 mg/kg po, qd for 21 days relative to control; assay type: functional, organism-based; outline: as §1

Epidermal growth factor receptor, sequence (P00533 whole entry): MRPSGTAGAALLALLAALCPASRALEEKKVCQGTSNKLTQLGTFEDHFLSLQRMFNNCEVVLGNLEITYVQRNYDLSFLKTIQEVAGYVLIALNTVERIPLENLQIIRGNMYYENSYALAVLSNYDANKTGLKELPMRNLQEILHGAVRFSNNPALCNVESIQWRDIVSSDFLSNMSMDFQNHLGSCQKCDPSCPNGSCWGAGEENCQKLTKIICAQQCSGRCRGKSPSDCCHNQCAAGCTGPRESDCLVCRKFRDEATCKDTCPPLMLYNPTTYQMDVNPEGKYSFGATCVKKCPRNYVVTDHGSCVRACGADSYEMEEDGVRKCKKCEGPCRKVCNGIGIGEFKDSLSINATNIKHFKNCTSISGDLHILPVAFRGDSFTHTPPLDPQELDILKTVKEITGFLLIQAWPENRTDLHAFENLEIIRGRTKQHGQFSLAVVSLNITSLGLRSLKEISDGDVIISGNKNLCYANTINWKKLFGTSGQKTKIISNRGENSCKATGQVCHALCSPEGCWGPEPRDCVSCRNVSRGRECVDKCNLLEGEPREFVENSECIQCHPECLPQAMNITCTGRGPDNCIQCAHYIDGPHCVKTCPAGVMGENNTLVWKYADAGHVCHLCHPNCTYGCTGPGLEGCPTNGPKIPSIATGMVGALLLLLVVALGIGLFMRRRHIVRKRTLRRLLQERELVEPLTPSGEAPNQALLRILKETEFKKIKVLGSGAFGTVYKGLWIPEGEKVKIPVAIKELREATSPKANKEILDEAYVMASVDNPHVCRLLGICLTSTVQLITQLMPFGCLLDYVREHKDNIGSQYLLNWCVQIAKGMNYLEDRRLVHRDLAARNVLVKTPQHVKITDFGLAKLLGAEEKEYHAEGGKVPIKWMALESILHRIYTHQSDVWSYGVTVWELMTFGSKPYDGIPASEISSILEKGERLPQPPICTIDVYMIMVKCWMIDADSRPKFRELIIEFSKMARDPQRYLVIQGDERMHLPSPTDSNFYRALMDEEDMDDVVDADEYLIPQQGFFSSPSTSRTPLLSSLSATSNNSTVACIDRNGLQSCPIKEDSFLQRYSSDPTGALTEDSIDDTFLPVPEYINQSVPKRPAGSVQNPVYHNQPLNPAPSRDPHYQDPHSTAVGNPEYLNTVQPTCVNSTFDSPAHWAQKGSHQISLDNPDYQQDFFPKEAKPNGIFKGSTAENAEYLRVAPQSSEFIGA

Structure (SMILES)	pIC50 [1]	also measured
C=CC(=O)Nc1cc2c(Nc3ccc(F)c(C#N)c3)ncnc2cc1O[C@H]1CCOC1	6.78	–
O=C(/C=C/CN(C1CC1)C1CC1)Nc1cc2c(Nc3ccc(F)c(Cl)c3)ncnc2cc1O[C@H]1CCOC1	< 6.00	–
COCCOc1cc2ncnc(Nc3ccc(Br)cc3F)c2cc1NC(=O)/C=C/CN(C)C	8.52	–
CC(C)NC/C=C/C(=O)Nc1cc2c(Nc3ccc(F)c(Cl)c3)ncnc2cc1O[C@H]1CCOC1	8.15	TGI [2]: inactive; AUC(0-t) at 24 h [3]: 166 ng·h/mL; bioavailability [4]: < 5%; clearance [5]: 90 mL/min/kg; GI50 [6]: 22.4 nM; Vd [7]: 6.5 L/kg; half-life [8]: 9.9 h; MRT [9]: 8.8 h; AUC(0-inf) [10]: 197 ng·h/mL
C=CC(=O)Nc1cc2c(Nc3ccc(OCc4cccc(F)c4)cc3)ncnc2cc1O[C@H]1CCOC1	7.14	–
CN(C)C/C=C/C(=O)Nc1cc2c(Nc3ccc(OCc4ccccn4)c(Cl)c3)ncnc2cc1O[C@H]1CCOC1	8.09	–
COCCOc1cc2ncnc(Nc3ccc(F)c(Cl)c3)c2cc1NC(=O)/C=C/CN1CCCCC1	8.68	GI50 [6]: 92.3 nM
COc1cc2ncnc(Nc3ccc(F)c(Cl)c3)c2cc1NC(=O)/C=C/CN(C1CC1)C1CC1	< 6.00	–
C#Cc1cccc(Nc2ncnc3cc(O[C@H]4CCOC4)c(NC(=O)/C=C/CN(C)C)cc23)c1	8.92	–
C=CC(=O)Nc1cc2c(Nc3ccc(Br)cc3F)ncnc2cc1O[C@H]1CCOC1	6.92	–
COCCOc1cc2ncnc(Nc3ccc(NC(=O)/C=C/CN(C)C)c(C(F)(F)F)c3)c2cc1NC(=O)/C=C/CN(C)C	6.99	–
C#Cc1cccc(Nc2ncnc3cc(O[C@H]4CCOC4)c(NC(=O)/C=C/CN4CCCCC4)cc23)c1	8.28	GI50 [6]: 40.1 nM
COc1cc2ncnc(Nc3ccc(F)c(Cl)c3)c2cc1NC(=O)/C=C/CN(C)C1CC1	7.57	GI50 [6]: 32.2 nM
C=CC(=O)Nc1cc2c(Nc3ccc(Cl)c(C(F)(F)F)c3)ncnc2cc1O[C@H]1CCOC1	6.98	–
CN(C)C/C=C/C(=O)Nc1cc2c(Nc3ccc(OCc4cccc(F)c4)c(Cl)c3)ncnc2cc1O[C@H]1CCOC1	6.29	–
CN(C)C/C=C/C(=O)Nc1cc2c(Nc3ccc(OCc4cccc(F)c4)cc3)ncnc2cc1O[C@H]1CCOC1	6.87	–
COCCOc1cc2ncnc(Nc3ccc(OCc4cccc(F)c4)c(Cl)c3)c2cc1NC(=O)/C=C/CN(C)C	< 6.00	–
O=C(/C=C/CN1CCCCC1)Nc1cc2c(Nc3ccc(F)c(Cl)c3)ncnc2cc1O[C@H]1CCOC1	8.28	GI50 [6]: 168 nM
CN(C)C/C=C/C(=O)Nc1cc2c(Nc3ccc(F)c(C#N)c3)ncnc2cc1O[C@H]1CCOC1	6.83	–
C=CC(=O)Nc1cc2c(Nc3ccc(F)c(C#N)c3)ncnc2cc1OCCOC	6.71	–
O=C(/C=C/CNC1CC1)Nc1cc2c(Nc3ccc(F)c(Cl)c3)ncnc2cc1OCC(F)(F)F	–	GI50 [6]: 20.3 nM
C=CC(=O)Nc1cc2c(Nc3ccc(NC(=O)C=C)c(C(F)(F)F)c3)ncnc2cc1OCCOC	6.94	–
C#Cc1cccc(Nc2ncnc3cc(OC4CCN(C)CC4)c(NC(=O)/C=C/CN(C)C)cc23)c1	8.09	–
O=C(/C=C/CN1CC[S+]([O-])CC1)Nc1cc2c(Nc3ccc(F)c(Cl)c3)ncnc2cc1O[C@H]1CCOC1	6.96	–
COCCOc1cc2ncnc(Nc3ccc(Cl)c(C(F)(F)F)c3)c2cc1NC(=O)/C=C/CN(C)C	6.24	–
C=CC(=O)Nc1cc2c(Nc3ccc(Cl)c(C(F)(F)F)c3)ncnc2cc1OCCOC	< 6.00	–
C=CC(=O)Nc1cc2c(Nc3ccc(OCc4cccc(F)c4)c(Cl)c3)ncnc2cc1O[C@H]1CCOC1	6.25	–

Structure (SMILES)	pIC50 [1]	also measured
C=CC(=O)Nc1cc2c(Nc3ccc(OCc4ccccn4)cc3)ncnc2cc1O[C@H]1CCOC1	7.00	–
COCCOc1cc2ncnc(Nc3ccc(F)c(C#N)c3)c2cc1NC(=O)/C=C/CN(C)C	< 6.00	–
C=CC(=O)Nc1cc2c(Nc3ccc(F)c(Cl)c3)ncnc2cc1O[C@H]1CCOC1	8.24	–
C#Cc1cccc(Nc2ncnc3cc(OC)c(NC(=O)/C=C/CN4CCCCC4)cc23)c1	8.57	GI50 [6]: 48.9 nM
COCCOc1cc2ncnc(Nc3ccc(OCc4ccccn4)c(Cl)c3)c2cc1NC(=O)/C=C/CN(C)C	8.27	–
C#Cc1cccc(Nc2ncnc3cc(O[C@H]4CCOC4)c(NC(=O)/C=C/CNC(C)C)cc23)c1	8.19	TGI [2]: inactive; AUC(0-t) at 24 h [3]: 92.6 ng·h/mL; bioavailability [4]: < 5%; clearance [5]: 170 mL/min/kg; GI50 [6]: 19.8 nM; Vd [7]: 7.4 L/kg; half-life [8]: 1.5 h; MRT [9]: 2.6 h; AUC(0-inf) [10]: 105 ng·h/mL
COc1cc2ncnc(Nc3ccc(F)c(Cl)c3)c2cc1NC(=O)/C=C/CN1CC[S+]([O-])CC1	< 6.00	–
COCCOc1cc2ncnc(Nc3ccc(F)c(Cl)c3)c2cc1NC(=O)/C=C/CN(C)C1CC1	8.05	GI50 [6]: 87.1 nM
COc1cc2ncnc(Nc3ccc(F)c(Cl)c3)c2cc1NC(=O)/C=C/CNC1CC(F)(F)C1	6.85	GI50 [6]: 98.7 nM
COCCOc1cc2ncnc(Nc3ccc(F)c(Cl)c3)c2cc1NC(=O)/C=C/CN1CC[S+]([O-])CC1	6.45	–
COCCOc1cc2ncnc(Nc3ccc(F)c(Cl)c3)c2cc1NC(=O)/C=C/CN(C)C	8.92	–
CN(C)C/C=C/C(=O)Nc1cc2c(Nc3ccc(OCc4ccccn4)cc3)ncnc2cc1O[C@H]1CCOC1	8.05	–
C#Cc1cccc(Nc2ncnc3cc(OCCOC)c(NC(=O)C=C)cc23)c1	8.74	–
C=CC(=O)Nc1cc2c(Nc3ccc(OCc4cccc(F)c4)c(Cl)c3)ncnc2cc1OCCOC	6.99	–
O=C(/C=C/CNC1CC1)Nc1cc2c(Nc3ccc(F)c(Cl)c3)ncnc2cc1OC(F)F	8.02	GI50 [6]: 34.6 nM
COc1cc2ncnc(Nc3ccc(F)c(Cl)c3)c2cc1NC(=O)/C=C/CN1CCCCC1 [DACOMITINIB ANHYDROUS]	–	GI50 [6]: 123 nM
COCCOc1cc2ncnc(Nc3ccc(OCc4cccc(F)c4)cc3)c2cc1NC(=O)/C=C/CN(C)C	7.04	–
C#Cc1cccc(Nc2ncnc3cc(OCC)c(NC(=O)/C=C/CN4CCCCC4)cc23)c1	8.21	GI50 [6]: 30.4 nM
O=C1CCN(C/C=C/C(=O)Nc2cc3c(Nc4ccc(F)c(Cl)c4)ncnc3cc2O[C@H]2CCOC2)CC1	6.28	–
C#Cc1cccc(Nc2ncnc3cc(OC)c(NC(=O)/C=C/CN(C)C4CC4)cc23)c1	8.48	GI50 [6]: 70.5 nM
C#Cc1cccc(Nc2ncnc3cc(O[C@H]4CCOC4)c(NC(=O)C=C)cc23)c1	7.49	–
CN(C)C/C=C/C(=O)Nc1cc2c(Nc3ccc(F)c(Cl)c3)ncnc2cc1O[C@H]1CCOC1	–	TGI [11]: Active; TGI [12]: Active; TGI [13]: Active
CN(C)C/C=C/C(=O)Nc1cc2c(Nc3ccc(F)c(Cl)c3)ncnc2cc1O[C@H]1CCOC1 [AFATINIB]	–	AUC(0-t) at 24 h [3]: 277 ng·h/mL; bioavailability [4]: 62.3%; clearance [5]: 54.2 mL/min/kg; GI50 [6]: 107 nM; Vd [7]: 10.8 L/kg; half-life [8]: 9.6 h; MRT [9]: 10.6 h; AUC(0-inf) [10]: 324 ng·h/mL
COCCOc1cc2ncnc(Nc3ccc(OCc4ccccn4)cc3)c2cc1NC(=O)/C=C/CN(C)C	8.00	–
C#Cc1cccc(Nc2ncnc3cc(OC4CCOCC4)c(NC(=O)/C=C/CN(C)C)cc23)c1	8.22	–
CCOc1cc2ncnc(Nc3ccc(F)c(Cl)c3)c2cc1NC(=O)/C=C/CN(C1CC1)C1CC1	< 6.00	–
CCOc1cc2ncnc(Nc3ccc(F)c(Cl)c3)c2cc1NC(=O)/C=C/CN(C)C1CC1	8.26	GI50 [6]: 160 nM
